How the values were obtained:
Conditions in all cases: stereoisomer not certain
OR10A2 (Homo sapiens) = OR10A2 (Homo sapiens) (UniProt Q9H208)
Summary of the method: (§1)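 Whether a receptor–molecule pair is responsive (active) rests on the original authors' judgment that its measured signal was statistically different from baseline. Pairs without that judgment are non-responsive (inactive). Sources used varied assay methods, commonly transient luciferase assays in mammalian cell lines.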

OR10A4 (Homo sapiens) = OR10A4 (Homo sapiens) (UniProt Q9H209)
Summary of the method: as §1

OR10A5 (Homo sapiens) = OR10A5 (Homo sapiens) (UniProt Q9H207)
Summary of the method: as §1

OR10A6 (Homo sapiens) = OR10A6 (Homo sapiens) (UniProt Q8NH74)
Summary of the method: as §1

OR10A7 (Homo sapiens) = OR10A7 (Homo sapiens) (UniProt Q8NGE5)
Summary of the method: as §1

OR10AC1 (Homo sapiens) = OR10AC1 (Homo sapiens) (UniProt Q8NH08)
Summary of the method: as §1

OR10AD1 (Homo sapiens) = OR10AD1 (Homo sapiens) (UniProt Q8NGE0)
Summary of the method: as §1

OR10AG1 (Homo sapiens) = OR10AG1 (Homo sapiens) (UniProt Q8NH19)
Summary of the method: as §1

OR10C1 (Homo sapiens) = OR10C1 (Homo sapiens) (UniProt Q96KK4)
Summary of the method: as §1

OR10A3 (Homo sapiens) = OR10A3 (Homo sapiens) (UniProt P58181)
Summary of the method: as §1

Measured: odorant receptor agonist call;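 also: active if original authors judged signal statistically different from baseline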

OR10C1 (Homo sapiens), sequence (Q96KK4 whole entry): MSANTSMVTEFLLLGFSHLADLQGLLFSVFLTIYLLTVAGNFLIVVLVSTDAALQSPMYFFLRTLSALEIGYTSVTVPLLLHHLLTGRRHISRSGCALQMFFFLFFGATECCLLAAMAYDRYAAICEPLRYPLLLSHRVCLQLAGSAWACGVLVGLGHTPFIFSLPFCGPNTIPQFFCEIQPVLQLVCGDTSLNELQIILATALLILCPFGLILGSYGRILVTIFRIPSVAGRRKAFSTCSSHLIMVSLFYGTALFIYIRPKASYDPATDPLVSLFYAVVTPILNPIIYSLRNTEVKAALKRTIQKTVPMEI
OR10AD1 (Homo sapiens), sequence (Q8NGE0 whole entry): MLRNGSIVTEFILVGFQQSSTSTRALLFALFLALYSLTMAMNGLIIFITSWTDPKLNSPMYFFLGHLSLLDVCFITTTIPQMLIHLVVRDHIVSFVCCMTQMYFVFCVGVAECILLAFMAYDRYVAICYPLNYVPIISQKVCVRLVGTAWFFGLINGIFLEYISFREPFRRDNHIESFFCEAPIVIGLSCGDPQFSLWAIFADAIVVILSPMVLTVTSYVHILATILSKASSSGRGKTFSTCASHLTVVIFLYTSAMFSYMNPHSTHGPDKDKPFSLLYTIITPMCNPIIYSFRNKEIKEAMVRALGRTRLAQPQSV
OR10AG1 (Homo sapiens), sequence (Q8NH19 whole entry): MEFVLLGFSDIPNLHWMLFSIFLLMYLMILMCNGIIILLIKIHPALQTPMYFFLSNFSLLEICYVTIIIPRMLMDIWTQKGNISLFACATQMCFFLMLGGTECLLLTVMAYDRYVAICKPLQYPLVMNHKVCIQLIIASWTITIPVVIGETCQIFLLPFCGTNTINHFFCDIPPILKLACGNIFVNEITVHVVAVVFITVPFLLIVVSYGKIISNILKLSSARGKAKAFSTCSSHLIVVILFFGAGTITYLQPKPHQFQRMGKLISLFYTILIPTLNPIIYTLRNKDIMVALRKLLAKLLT
OR10A5 (Homo sapiens), sequence (Q9H207 whole entry): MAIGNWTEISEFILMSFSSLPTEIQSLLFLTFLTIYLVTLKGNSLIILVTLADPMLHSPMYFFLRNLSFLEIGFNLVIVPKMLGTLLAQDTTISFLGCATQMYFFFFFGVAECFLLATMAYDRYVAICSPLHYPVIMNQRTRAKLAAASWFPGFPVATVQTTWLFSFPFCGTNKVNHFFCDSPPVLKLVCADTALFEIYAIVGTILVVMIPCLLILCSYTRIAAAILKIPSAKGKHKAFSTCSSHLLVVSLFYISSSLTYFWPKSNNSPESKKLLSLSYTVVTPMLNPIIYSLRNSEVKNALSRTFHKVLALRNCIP
OR10A6 (Homo sapiens), sequence (Q8NH74 whole entry): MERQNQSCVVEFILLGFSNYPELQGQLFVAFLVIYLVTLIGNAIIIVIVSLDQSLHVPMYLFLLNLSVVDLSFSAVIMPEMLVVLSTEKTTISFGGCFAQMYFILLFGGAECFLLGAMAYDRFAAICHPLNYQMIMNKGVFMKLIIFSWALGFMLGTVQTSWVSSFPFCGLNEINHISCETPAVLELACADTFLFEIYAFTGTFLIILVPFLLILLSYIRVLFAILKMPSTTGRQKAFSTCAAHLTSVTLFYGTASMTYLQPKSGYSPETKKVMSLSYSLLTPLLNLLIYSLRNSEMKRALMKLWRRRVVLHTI
OR10A4 (Homo sapiens), sequence (Q9H209 whole entry): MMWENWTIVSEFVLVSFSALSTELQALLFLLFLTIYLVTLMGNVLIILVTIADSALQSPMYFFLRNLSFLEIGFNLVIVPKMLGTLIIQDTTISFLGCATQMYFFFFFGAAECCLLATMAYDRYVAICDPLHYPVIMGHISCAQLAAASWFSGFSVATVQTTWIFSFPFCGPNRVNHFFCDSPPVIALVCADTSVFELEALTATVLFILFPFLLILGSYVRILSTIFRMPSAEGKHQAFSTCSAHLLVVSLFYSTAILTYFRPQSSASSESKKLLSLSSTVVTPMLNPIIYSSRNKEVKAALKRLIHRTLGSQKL
OR10A2 (Homo sapiens), sequence (Q9H208 whole entry): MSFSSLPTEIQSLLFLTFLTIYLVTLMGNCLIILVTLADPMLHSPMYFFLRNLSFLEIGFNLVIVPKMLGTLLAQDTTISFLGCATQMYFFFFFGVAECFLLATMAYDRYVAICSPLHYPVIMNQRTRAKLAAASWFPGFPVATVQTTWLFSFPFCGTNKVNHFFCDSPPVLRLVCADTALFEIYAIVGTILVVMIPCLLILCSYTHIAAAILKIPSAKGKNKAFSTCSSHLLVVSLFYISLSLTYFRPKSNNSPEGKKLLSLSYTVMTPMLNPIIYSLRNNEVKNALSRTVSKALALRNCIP
OR10A7 (Homo sapiens), sequence (Q8NGE5 whole entry): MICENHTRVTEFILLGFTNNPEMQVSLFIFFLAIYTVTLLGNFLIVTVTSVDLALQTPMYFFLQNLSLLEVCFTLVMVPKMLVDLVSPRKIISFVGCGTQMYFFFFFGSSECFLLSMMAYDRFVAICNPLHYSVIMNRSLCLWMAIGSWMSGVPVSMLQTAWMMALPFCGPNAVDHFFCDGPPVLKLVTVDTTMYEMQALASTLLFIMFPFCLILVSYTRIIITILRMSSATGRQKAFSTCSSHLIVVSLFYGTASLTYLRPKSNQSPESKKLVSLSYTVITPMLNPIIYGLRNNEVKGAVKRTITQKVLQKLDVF
OR10A3 (Homo sapiens), sequence (P58181 whole entry): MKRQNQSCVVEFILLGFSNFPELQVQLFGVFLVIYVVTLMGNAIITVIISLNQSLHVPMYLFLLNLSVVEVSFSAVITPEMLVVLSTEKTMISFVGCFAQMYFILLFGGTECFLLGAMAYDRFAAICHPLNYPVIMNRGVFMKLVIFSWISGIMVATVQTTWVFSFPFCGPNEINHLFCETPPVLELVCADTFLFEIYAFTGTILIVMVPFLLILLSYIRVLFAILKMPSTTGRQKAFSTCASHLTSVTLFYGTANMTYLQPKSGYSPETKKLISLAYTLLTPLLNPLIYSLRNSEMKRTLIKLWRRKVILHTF
OR10AC1 (Homo sapiens), sequence (Q8NH08 whole entry): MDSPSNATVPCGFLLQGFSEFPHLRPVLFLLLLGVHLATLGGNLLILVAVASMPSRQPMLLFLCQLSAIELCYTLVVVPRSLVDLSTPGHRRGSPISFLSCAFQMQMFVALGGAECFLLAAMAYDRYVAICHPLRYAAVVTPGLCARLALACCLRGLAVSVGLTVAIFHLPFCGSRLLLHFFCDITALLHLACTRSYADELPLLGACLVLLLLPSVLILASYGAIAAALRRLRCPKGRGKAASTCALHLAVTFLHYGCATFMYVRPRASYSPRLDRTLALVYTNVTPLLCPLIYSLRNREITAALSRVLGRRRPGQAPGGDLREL

Cc1c([N+](=O)[O-])c(C)c([N+](=O)[O-])c(C(C)(C)C)c1[N+](=O)[O-]
inactive: OR10A2 (Homo sapiens) | OR10A4 (Homo sapiens) | OR10A5 (Homo sapiens) | OR10A6 (Homo sapiens) | OR10A7 (Homo sapiens) | OR10AC1 (Homo sapiens) | OR10AD1 (Homo sapiens) | OR10AG1 (Homo sapiens) | OR10C1 (Homo sapiens)

C=CCOC(=O)Cc1ccccc1
inactive: OR10A2 (Homo sapiens) | OR10A3 (Homo sapiens) | OR10A4 (Homo sapiens) | OR10A5 (Homo sapiens) | OR10A6 (Homo sapiens) | OR10A7 (Homo sapiens) | OR10AD1 (Homo sapiens) | OR10AG1 (Homo sapiens) | OR10C1 (Homo sapiens)

Reference: the M2OR odorant receptor database
